In brackets after ≈: the same amount, converted by molar mass.
Key:
Enterococcus faecalis = assay: Antibacterial activity against Enterococcus faecalis ATCC 29212 assessed as inhibition of visible growth after 24 hrs by broth microdilution method; type: functional
Summary of the method: (§1)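 Compounds dissolved in sterile water at the highest achievable concentration, then serially diluted in Mueller-Hinton II broth per CLSI broth microdilution. Strains grown 6 h in BHI, diluted in MHII to 1 × 10^6 cfu/mL final. Aerobic incubation 37 °C, 24 h; tetracycline internal control; bacteria-only growth controls. MIC = lowest concentration with no visible growth; triplicate.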

[1] = Therapeutic index, ratio of HC50 for human erythrocytes to MIC for Staphylococcus aureus ATCC 29213; type: toxicity; settings: read-out: TI
[2] = Retention time of the compound by RP-HPLC analysis; type: physicochemical
Summary of the method: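 RP-HPLC on C18 column (5 µm, 200 × 4.6 mm), 0.5 mL/min; hydrochlorides at 0.5–1 mg/mL in water:2-propanol 70:30, gradient to 10:90 over 40 min, then 20 min at 10:90. Adjusted retention time = instrumental retention time minus hold-up time.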

[3] = Therapeutic index, ratio of HC50 for human erythrocytes to MIC for Escherichia coli ATCC 25922; type: toxicity; settings: read-out: TI
Pseudomonas aeruginosa = assay: Antibacterial activity against Pseudomonas aeruginosa ATCC 27853 assessed as inhibition of visible growth after 24 hrs by broth microdilution method; type: functional; summary of the method: as §1
Enterococcus faecium = assay: Antibacterial activity against Enterococcus faecium 135562 (35C) assessed as inhibition of visible growth after 24 hrs by broth microdilution method; type: functional; summary of the method: as §1
[4] = Hemolytic activity against human erythrocytes measured after 1 hr by microplate reader based spectrophotometric analysis; type: ADME, cell-based, Erythrocyte
Summary of the method: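 Heparinized fresh human blood washed three times in PBS pH 7.4 (1000 g, 10 min), resuspended ~20 vol %. Equal volume with 1:2 serial dilutions of compound in PBS, 1 h at 37 °C; PBS and 0.2 vol % Triton X-100 controls. Supernatant diluted 1:60, A350 read. HC50 from three- or four-parameter Hill fit; mean of three replicates.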

Escherichia coli = assay: Antibacterial activity against Escherichia coli ATCC 25922 assessed as inhibition of visible growth after 24 hrs by broth microdilution method; type: functional; summary of the method: as §1
Staphylococcus aureus = assay: Antibacterial activity against Staphylococcus aureus ATCC 29213 assessed as inhibition of visible growth after 24 hrs by broth microdilution method; type: functional; summary of the method: as §1

SMILES	MIC (Enterococcus faecalis) [µg/mL]	selectivity ratio [1]	Retention_time [2] [min]	selectivity ratio [3]	MIC (Pseudomonas aeruginosa) [µg/mL]	MIC (Enterococcus faecium) [µg/mL]	HC50 at 1 h [4] [µg/mL]	MIC (Escherichia coli) [µg/mL]	MIC (Staphylococcus aureus) [µg/mL]
CCCCCCCCNC(=O)CN(NC(C)=O)C(=O)CN.Cl	256	1.7	9.3	0.9	256	128	223	256	128
CCCCCCCCCCCCNC(=O)CN(NC(C)=O)C(=O)CN.Cl	32	2	17.5	2	64	32	127	64	64
CCCCCCCCCCCCNC(=O)CN(C(=O)CN)N(C)C(=O)OCc1ccccc1	8 (≈ 17.3 µM)	–	20.7	–	512 (≈ 1110 µM)	8 (≈ 17.3 µM)	–	64 (≈ 138 µM)	8 (≈ 17.3 µM)
CCCCCCCCCCCCNC(=O)CN(NC(=O)CCCCCCC)C(=O)CN.Cl	32	5.7	24	1.4	512	16	367	256	64
CCCCCCCCCCCCCCCCCCNC(=O)CN(NC(=O)CCCCCCC)C(=O)CN.Cl	> 256	< 1	33.1	< 1	> 256	> 256	267	> 256	> 256
CCCNC(=O)CN(NC(C)=O)C(=O)CN.O=C(O)C(F)(F)F	2050	2.6	0.3	1.3	2050	2050	2700	2050	1020
CCCCCCCCCCCCNC(=O)CN(C(=O)CN)N(C)C(=O)C(C)(C)C	16 (≈ 38.8 µM)	–	18.9	–	512 (≈ 1240 µM)	16 (≈ 38.8 µM)	–	64 (≈ 155 µM)	16 (≈ 38.8 µM)
CCCCCCCCCCCC(=O)NN(CC(=O)NCCC)C(=O)CN.Cl	64	2.6	16.6	2.6	64	64	167	64	64
CCCCCCCCCCCCCCCCCCNC(=O)CN(NC(=O)CCCCCCCCCCCCCCCCC)C(=O)CN.Cl	–	–	41.8	–	–	–	–	–	–
CCCCCCCC(=O)NN(CC(=O)NCCC)C(=O)CN.Cl	1020	0.4	5.2	0.4	2050	1020	433	1020	1020
CCCCCCCCNC(=O)CN(NC(=O)OCc1ccccc1)C(=O)CN.Cl	128	3	14.3	3	128	64	189	64	64
CCCCCCCCNC(=O)CN(NC(=O)C(C)(C)C)C(=O)CN.Cl	256	1.5	11.7	3	512	256	775	256	512
CCCCCCCCCCCCNC(=O)CN(NC(=O)CCCCCCCCCCC)C(=O)CN.Cl	128	< 3.4	29.1	< 3.4	> 128	128	438	> 128	> 128
CCCCCCCCCCCCCCCCCC(=O)NN(CC(=O)NCCCCCCCCCCCC)C(=O)CN.Cl	512	0.5	35.8	0.2	512	256	124	512	256
CCCCCCCCCCCCNC(=O)CN(NC(=O)OCc1ccccc1)C(=O)CN.Cl	16	11	21.2	2.7	128	8	86	32	8
CCCCCCCCCCCCCCCCCCNC(=O)CN(NC(=O)OCc1ccccc1)C(=O)CN.Cl	512	0.5	30.9	0.5	512	256	243	512	512
CCCCCCCCCCCCCCCCCC(=O)NN(CC(=O)NCCC)C(=O)CN.Cl	32	3.7	26.5	0.5	512	16	234	512	64
CCCNC(=O)CN(NC(=O)OCc1ccccc1)C(=O)CN.Cl	1020	1.5	3.4	1.5	512	512	775	512	512
CCCCCCCCCCCCNC(=O)CN(C(=O)CN)N(C)C(C)=O	32 (≈ 86.4 µM)	–	17.1	–	256 (≈ 691 µM)	32 (≈ 86.4 µM)	–	128 (≈ 345 µM)	64 (≈ 173 µM)
CCCCCCCCCCCCCCCCCCNC(=O)CN(NC(C)=O)C(=O)CN.Cl	32	0.9	28	0.5	512	32	228	512	256
CCCCCCCCNC(=O)CN(C(=O)CN)N(C)C(=O)C(C)(C)C	512 (≈ 1440 µM)	–	11.7	–	512 (≈ 1440 µM)	512 (≈ 1440 µM)	–	256 (≈ 718 µM)	512 (≈ 1440 µM)
CCCCCCCCCCCC(=O)NN(CC(=O)NCCCCCCCC)C(=O)CN.Cl	16	7.6	23.5	3.8	128	8	486	128	64
CCCCCCCCNC(=O)CN(C(=O)CN)N(C)C(C)=O	1020 (≈ 3260 µM)	–	9.1	–	2050 (≈ 6510 µM)	1020 (≈ 3260 µM)	–	2050 (≈ 6510 µM)	2050 (≈ 6510 µM)
CCCCCCCCNC(=O)CN(NC(=O)c1ccccc1)C(=O)CN.Cl	128	2.9	12.3	2.9	128	128	368	128	128
CCCCCCCCCCCCCCCCCCNC(=O)CN(NC(=O)CCCCCCCCCCC)C(=O)CN.Cl	512	1.4	35.9	< 0.7	512	512	364	> 512	256
CCCCCCCCNC(=O)CN(C(=O)CN)N(C)C(=O)OCc1ccccc1	128 (≈ 315 µM)	–	13.8	–	256 (≈ 630 µM)	128 (≈ 315 µM)	–	128 (≈ 315 µM)	128 (≈ 315 µM)
